From ChEMBL document CHEMBL4266041, “Hydroxybiphenylamide GroEL/ES Inhibitors Are Potent Antibacterials against Planktonic and Biofilm Forms of Staphylococcus aureus” (J Med Chem, 2018)
Calls of active or inactive are those of the source. No cut-off for these calls is given here.

Columns and labels:
[1] = biological target: T1, E. coli GroEL/ES (Escherichia coli, UniProt P0A6F5); test: Inhibition of Escherichia coli GroEL expressed in Escherichia coli DH5alpha/Escherichia coli GroES expressed in Escherichia coli BL21 (DE3) assessed as reduction in GroEL/GroES-mediated denatured rhodanese refolding after 45 mins by spectrometric analysis
Method in brief: (§1)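 Uses E. coli GroEL/ES with a denatured MDH or rhodanese reporter. GroEL first forms a binary complex with the denatured reporter. Refolding is started by adding ATP and GroES, then reporter enzyme activity is read. DMSO is the negative control. IC50 values from replicate curves are log-averaged after ROUT outlier screening.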

[2] = tested on: Staphylococcus aureus; test: Antibacterial activity against Staphylococcus aureus ATCC 25923 after 6 to 8 hrs by bacterial proliferation assay; type: functional, organism-based
[3] = biological target: T2, Thiosulfate sulfurtransferase (Homo sapiens, UniProt Q16762); test: Inhibition of refolded rhodanese (unknown origin) preincubated with Escherichia coli GroEL/GroES for 60 mins in absence of compound followed by compound addition by spectrometric analysis
T2 sequence (Q16762 whole entry): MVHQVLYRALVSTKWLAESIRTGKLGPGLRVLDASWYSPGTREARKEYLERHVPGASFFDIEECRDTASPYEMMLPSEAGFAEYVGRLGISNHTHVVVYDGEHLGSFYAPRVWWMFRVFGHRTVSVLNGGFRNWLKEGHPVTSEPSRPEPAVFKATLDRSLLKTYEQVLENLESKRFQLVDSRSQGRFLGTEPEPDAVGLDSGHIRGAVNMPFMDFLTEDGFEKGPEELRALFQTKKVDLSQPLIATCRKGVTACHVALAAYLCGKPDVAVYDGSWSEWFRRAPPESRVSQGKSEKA

[4] = Inhibition of refolded MDH (unknown origin) preincubated with Escherichia coli GroEL/GroES for 45 mins in absence of compound followed by compound addition and measured for 20 to 35 mins by spectrometric analysis
[5] = tested on: Enterococcus faecium; test: Antibacterial activity against Enterococcus faecium ATCC 19434 after 24 hrs by bacterial proliferation assay; type: functional, organism-based; details: ATCC 19434, 24 h
[6] = tested on: Staphylococcus aureus; test: Antibacterial activity against methicillin-resistant Staphylococcus aureus ATCC BAA-44 after 6 to 8 hrs by bacterial proliferation assay; type: functional, organism-based; details: Staphylococcus aureus, ATCC BAA-44
[7] = tested on: Klebsiella pneumoniae; test: Antibacterial activity against Klebsiella pneumoniae ATCC 13883 after 6 to 8 hrs by bacterial proliferation assay; type: functional, organism-based
Method in brief: (§2)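 Bacterial growth inhibition in liquid culture. The highest concentration tested was 100 µM. The mean was back-calculated from the average log value. Values above the top concentration were set 0.1 log unit higher.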

[8] = tested on: Acinetobacter baumannii; test: Antibacterial activity against Acinetobacter baumannii ATCC 19606 after 24 hrs by bacterial proliferation assay; type: functional, organism-based; details: ATCC 19606 = CIP 70.34 = JCM 6841, 24 h; method in brief: as §2
[9] = tested on: Pseudomonas aeruginosa; test: Antibacterial activity against Pseudomonas aeruginosa ATCC 10145 after 24 hrs by bacterial proliferation assay; type: functional, organism-based; details: ATCC 10145, 24 h; method in brief: as §2
[10] = tested on: Enterobacter cloacae; test: Antibacterial activity against Enterobacter cloacae subsp. cloacae ATCC 13047 after 24 hrs by bacterial proliferation assay; type: functional, organism-based; details: subsp. cloacae ATCC 13047, 24 h; method in brief: as §2
[11] = Cytotoxicity against human THLE3 cells assessed as reduction in cell viability after 48 hrs by Alamar Blue reporter assay
[12] = tested on: HEK293; test: (§3) Cytotoxicity against HEK293 cells assessed as reduction in cell viability after 48 hrs by Alamar Blue reporter assay; details: human, hek293, 48 h
[13] = tested on: Staphylococcus aureus; test: Antibacterial activity against methicillin-resistant Staphylococcus aureus ATCC BAA-44 precultured for 24 hrs passage with compound followed by subculture in presence of compound for 12 days serial passage; type: functional, organism-based
Method in brief: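 Cells from the first well with OD600 >0.2 were sub-cultured 24 h in a fresh compound dilution series. Serial passage ran for 12 days, with EC50 determined after each passage. Averages are from triplicate analyses.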

[14] = tested on: Staphylococcus aureus; test: Ratio of EC50 for bactericidal activity against Staphylococcus aureus Rosenbach ATCC 25923 in biofilms to EC50 for planktonic growth of Staphylococcus aureus Rosenbach ATCC 25923; type: functional
[15] = tested on: Staphylococcus aureus; test: Antibiofilm activity against Staphylococcus aureus Rosenbach ATCC 25923 after 24 hrs by crystal-violet based UV-Vis spectroscopy; type: functional, organism-based; details: Rosenbach ATCC 25923, 24 h
Method in brief: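 ATCC 25923 colony grown overnight in TSB at 37°C with shaking, precultured 1 h in TSB + 0.5% glucose, then diluted to OD600 0.01. Incubated stagnant at 37°C for 24 h with compound (100 µM–46 nM, 3-fold, DMSO), alongside bacteria-free baseline plates. Wells washed, crystal violet stained 15 min, developed in MeOH:AcOH:H2O, A595.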

[16] = tested on: Staphylococcus aureus; test: Bactericidal activity against Staphylococcus aureus Rosenbach ATCC 25923 in biofilms preincubated for 24 hrs followed by compound wash out and measured after 24 hrs; type: functional, organism-based
Method in brief: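 ATCC 25923 preculture (TSB + 0.5% glucose, OD600 0.01) grown stagnant 24 h at 37°C to form biofilm, without compound. Wells washed 3× with PBS, then fresh TSB added with compound (100 µM–46 nM, 3-fold, DMSO) for 24 h at 37°C. Washed again, then recovered in fresh TSB 24 h at 37°C.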

[17] = tested on: Staphylococcus aureus; test: Bactericidal activity against planktonic growth of Staphylococcus aureus Rosenbach ATCC 25923 preincubated for 24 hrs followed by compound wash out and measured after 24 hrs; type: functional, organism-based
[18] = Therapeutic index, ratio of CC50 for human THLE3 cells to EC50 for methicillin-resistant Staphylococcus aureus ATCC BAA-44; type: toxicity; details: read-out: Ratio CC50/EC50
Method in brief: (§4)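 Ratio of human-cell CC50 to MRSA (ATCC BAA-44) EC50. […] EC50 comes from inhibition of MRSA proliferation in liquid culture. Replicate values were log-transformed, screened for outliers (ROUT, Q 10%), then averaged and back-calculated. Values above 100 µM were entered as 126 µM.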

[19] = Therapeutic index, ratio of CC50 for HEK293 cells to EC50 for methicillin-resistant Staphylococcus aureus ATCC BAA-44; type: toxicity; details: human, read-out: Ratio CC50/EC50; method in brief: as §4
[20] = biological target: T1, E. coli GroEL/ES; test: Inhibition of Escherichia coli GroEL expressed in Escherichia coli DH5alpha/Escherichia coli GroES expressed in Escherichia coli BL21 (DE3) assessed as reduction in GroEL/GroES-mediated denatured MDH refolding after 20 to 40 mins by spectrometric analysis; method in brief: as §1
[21] = biological target: HSP60/HSP10 (Homo sapiens, UniProt P10809); test: Inhibition of human N-terminal octa-His-tagged HSP60 expressed in Escherichia coli Rosetta(DE3) pLysS/human HSP10 expressed in Escherichia coli Rosetta(DE3) assessed as reduction in HSP60/HSP10-mediated denatured MDH refolding after 40 to 60 mins by spectrometric analysis
Method in brief: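 Human HSP60/10 refolding of denatured MDH, run the same way as the GroEL/ES-dMDH assay. A binary complex of chaperonin and denatured MDH is formed, and refolding is started with ATP and HSP10. MDH activity is the read-out. DMSO is the negative control. IC50 values from replicate curves are log-averaged after ROUT outlier screening.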

[22] = as §3; details: human, HEK293 cells

T1 sequence (P0A6F5 whole entry, looked up): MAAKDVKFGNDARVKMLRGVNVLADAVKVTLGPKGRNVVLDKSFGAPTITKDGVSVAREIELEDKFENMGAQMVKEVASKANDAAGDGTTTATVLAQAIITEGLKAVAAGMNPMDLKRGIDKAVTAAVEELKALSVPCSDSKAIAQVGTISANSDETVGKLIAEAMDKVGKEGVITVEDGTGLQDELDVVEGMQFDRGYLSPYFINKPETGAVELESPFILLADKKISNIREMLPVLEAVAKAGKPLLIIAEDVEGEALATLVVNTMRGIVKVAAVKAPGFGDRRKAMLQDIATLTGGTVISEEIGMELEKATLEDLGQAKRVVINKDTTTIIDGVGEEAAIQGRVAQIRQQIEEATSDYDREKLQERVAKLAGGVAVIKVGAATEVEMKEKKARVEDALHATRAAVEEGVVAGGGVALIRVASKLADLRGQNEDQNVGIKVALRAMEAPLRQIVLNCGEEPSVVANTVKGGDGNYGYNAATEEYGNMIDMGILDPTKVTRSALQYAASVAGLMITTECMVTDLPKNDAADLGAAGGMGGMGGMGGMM
Chain of HSP60/HSP10 (P10809 whole entry): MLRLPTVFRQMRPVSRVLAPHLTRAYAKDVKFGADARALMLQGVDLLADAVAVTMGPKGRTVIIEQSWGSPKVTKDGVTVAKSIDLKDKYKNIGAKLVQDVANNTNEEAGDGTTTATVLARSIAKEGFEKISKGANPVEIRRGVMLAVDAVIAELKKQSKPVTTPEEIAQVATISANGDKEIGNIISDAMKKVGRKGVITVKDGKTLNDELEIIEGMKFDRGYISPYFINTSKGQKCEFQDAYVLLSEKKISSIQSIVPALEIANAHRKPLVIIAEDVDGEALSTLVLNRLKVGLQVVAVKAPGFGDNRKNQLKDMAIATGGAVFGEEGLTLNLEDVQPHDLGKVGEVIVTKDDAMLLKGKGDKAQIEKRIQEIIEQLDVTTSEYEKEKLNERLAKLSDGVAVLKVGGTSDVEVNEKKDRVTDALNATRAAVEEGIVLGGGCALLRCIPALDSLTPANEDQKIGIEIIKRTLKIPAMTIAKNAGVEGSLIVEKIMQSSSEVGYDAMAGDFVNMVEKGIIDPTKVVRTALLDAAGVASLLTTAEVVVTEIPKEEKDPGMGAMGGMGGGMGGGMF
Chain of HSP60/HSP10 (P61604 whole entry, further chain): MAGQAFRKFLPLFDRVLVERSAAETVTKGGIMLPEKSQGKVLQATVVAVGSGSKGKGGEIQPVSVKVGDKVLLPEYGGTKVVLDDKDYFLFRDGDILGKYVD

| Structure (SMILES) | IC50 [1] [µM] | EC50 [2] [µM] | IC50 [3] [µM] | IC50 [4] [µM] | EC50 [5] [µM] | EC50 [6] [µM] | EC50 [7] [µM] | EC50 [8] [µM] | EC50 [9] [µM] | EC50 [10] [µM] | further results |
| --- | --- | --- | --- | --- | --- | --- | --- | --- | --- | --- | --- |
| O=C(Nc1ccc(Sc2nc3ccccc3s2)c(Cl)c1)c1cc(Br)cc(Br)c1O | 1.5 | 0.36 | > 100 | 6.8 | 0.52 | 0.55 | > 100 | 66 | > 100 | > 100 | CC50 ([11]; 48 h): 14 µM; CC50 [12]: 76 µM; Activity [13]: Active; Ratio EC50 [14]: 5 - 15; EC50 [15]: 0.72 µM; EC50 [16]: 2.4 µM; EC50 [17]: 0.36 µM; selectivity ratio [18]: > 50; selectivity ratio [19]: > 50 |
| CCCCCCCCCC(=O)N[C@@H](Cc1c[nH]c2ccccc12)C(=O)NC(CC(N)=O)C(=O)N[C@@H](CC(=O)O)C(=O)N[C@@H]1C(=O)NCC(=O)N[C@@H](CCCN)C(=O)N[C@@H](CC(=O)O)C(=O)N[C@H](C)C(=O)N[C@@H](CC(=O)O)C(=O)NCC(=O)N[C@H](CO)C(=O)N[C@@H]([C@H](C)CC(=O)O)C(=O)N[C@@H](CC(=O)c2ccccc2N)C(=O)O[C@@H]1C (single isomer, unassigned) [DAPTOMYCIN] | > 100 | 0.68 | > 100 | > 63 | 9.2 | 1 | > 100 | > 100 | > 100 | > 100 | IC50 [20]: > 100 µM; IC50 [21]: > 100 µM; CC50 at 48 h ([11]; THLE3 cells): > 100 µM; CC50 at 48 h [22]: > 100 µM |
